Results: ChEMBL document CHEMBL4138250, “Regioselective IBX-Mediated Synthesis of Coumarin Derivatives with Antioxidant and Anti-influenza Activities” (J Nat Prod, 2017)
≈ marks a conversion by molar mass, not a printed value.

Assays:
[1] = Antioxidant activity assessed as DPPH radical scavenging activity incubated for 30 mins under dark condition; format: functional
Method in brief: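 Compounds serially diluted in EtOH (0.01−100 mg/mL) and added to freshly prepared DPPH (6 × 10−5 M in EtOH). Mixture shaken, kept 30 min in the dark, then absorbance read at 517 nm against a solvent blank. % scavenging is relative to a DPPH-only control, corrected for sample colour without DPPH. IC50 is the concentration giving 50% inhibition; triplicate runs.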

[2] = system: A549; assay: Cytotoxicity against human A549 cells assessed as reduction in cell viability up to 120 ug/ml after 24 hrs by microscopic analysis; format: cell-based; details: a549, 24 h
Method in brief: (§1)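 A549 cells seeded at 2 × 10^5/mL; after 24 h, exposed to compounds at 10−120 μg/mL for a further 24 h. Viability assessed by microscopic examination, Trypan blue (0.02%) exclusion and MTT reduction. Cytotoxicity expressed as % reduction in viable cells relative to cultures treated with DMSO alone.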

[3] = system: A549; assay: Cytotoxicity against human A549 cells assessed as reduction in cell viability up to 120 ug/ml after 24 hrs by tryphan blue exclusion assay; format: cell-based; details: a549, 24 h; method in brief: as §1
[4] = system: A549; assay: Cytotoxicity against human A549 cells assessed as reduction in cell viability up to 120 ug/ml after 24 hrs by MTT assay; format: cell-based; details: a549, 24 h; method in brief: as §1
[5] = system: Influenza A virus; assay: Antiviral activity against Influenza A virus (A/Puerto Rico/8/34(H1N1)) infected in A549 cells assessed as reduction in viral titer after 24 to 48 hrs by hemagglutination test; format: functional, organism-based; details: A/Puerto Rico/8/1934(H1N1)
Method in brief: (§2)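 Confluent A549 monolayers (DMEM, 10% FBS) infected with PR8 at MOI 0.0001 for 1 h at 37 °C, PBS-washed, then kept in 2% FBS medium. Compounds in DMSO were diluted in DMEM to final 30, 40, 60, 80 or 120 μg/mL, added after adsorption and kept to the end. DMSO was at most 0.2%, with matching DMSO-treated controls and mock infection. Supernatant HAU read at 24 and 48 h with human type 0 Rh+ erythrocytes.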

[6] = system: Influenza A virus; assay: Antiviral activity against Influenza A virus (A/Puerto Rico/8/34(H1N1)) infected in A549 cells assessed as reduction in viral titer at 120 ug/ml after 24 to 48 hrs by hemagglutination test relative to control; format: functional, A/Puerto Rico/8/1934(H1N1); design: scale not given: the % may be the effect or the level left; method in brief: as §2

SMILES	IC50 [1] [µg/mL]	Activity [2]	Activity [3]	Activity [4]	Activity [5]	IC50 [5] [µg/mL]	Activity [6] [%]
O=c1ccc2c(O)c(O)c(O)cc2o1	2500 (≈ 12.9 mM)	Non-Toxic	Non-Toxic	Non-Toxic	Dose-dependent effect	47.9 (≈ 0.247 mM)	–
COc1cc2ccc(=O)oc2c(O)c1O [FRAXETIN]	39200 (≈ 188 mM)	–	–	–	–	–	–
O=c1ccc2cc(O)c(O)c(O)c2o1	8700 (≈ 44.8 mM)	Non-Toxic	Non-Toxic	Non-Toxic	Dose-dependent effect	69.9 (≈ 0.36 mM)	–
Nc1ccc2c(C(F)(F)F)cc(=O)oc2c1	–	Non-Toxic	Non-Toxic	Non-Toxic	Dose-dependent effect	51 (≈ 0.223 mM)	–
Cc1cc(=O)oc2c(O)c(O)ccc12 [4-METHYLDAPHNETIN]	22000 (≈ 114 mM)	Non-Toxic	Non-Toxic	Non-Toxic	Dose-dependent effect	91.5 (≈ 0.476 mM)	–
O=c1ccc2ccc(O)c(O)c2o1 [DAPHNETIN]	27200 (≈ 153 mM)	–	–	–	–	146 (≈ 0.818 mM)	–
Nc1ccc2c(C(F)(F)F)cc(=O)oc2c1O	9300 (≈ 37.9 mM)	Non-Toxic	Non-Toxic	Non-Toxic	Dose-dependent effect	47.8 (≈ 0.195 mM)	–
O=c1cc(O)c2ccc(O)c(O)c2o1	24100 (≈ 124 mM)	–	–	–	–	–	–
O=c1ccc2ccc(O)cc2o1 [UMBELLIFERONE]	> 200000	Non-Toxic	Non-Toxic	Non-Toxic	Dose-dependent effect	110 (≈ 0.678 mM)	50
O=c1ccc2cc(O)c(O)cc2o1 [ESCULETIN]	37700 (≈ 212 mM)	–	–	–	–	–	–
O=c1ccc2c(O)c(O)ccc2o1	–	Non-Toxic	Non-Toxic	Non-Toxic	Dose-dependent effect	106 (≈ 0.598 mM)	50
O=c1ccc2cc(O)ccc2o1 [6-HYDROXYCOUMARIN]	> 200000	Non-Toxic	Non-Toxic	Non-Toxic	Dose-dependent effect	110 (≈ 0.678 mM)	50
